The text below walks through data of ChEMBL document CHEMBL1152597, “Push-pull benzothiazole derivatives as probes for detecting beta-amyloid plaques in Alzheimer's brains” (Bioorg Med Chem, 2009).

The term pIC50 denotes the negative decadic logarithm of the IC50, by convention in mol/L. Low values mean a large IC50, high ones a small IC50.

SMILES strings stand for the structures. pIC50: −log10 of the molar value. Activity calls are given as the source filed them. The rule behind the calls is not given here.

A short description of assay [1]: Inhibition of amyloid beta (1-42) aggregation by thioflavin T competition binding experiment.
For assay [2], the species on record is Mus musculus. In words: Binding affinity to beta-amyloid plaques in Alzheimer's disease Tg2576 mouse brain by thioflavin S staining. It is filed as tissue-based. The essentials:
(§1)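 Tg2576 (female, 27-month-old) and wild-type (female, 27-month-old) mouse brains were cut into 10 µm serial sections. Sections were incubated 10 min with probe in 50% EtOH, washed twice for 1 min in 50% EtOH and examined by fluorescence microscopy. Serial sections were counterstained with thioflavin S to confirm plaques.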

For assay [3], the species on record is Mus musculus. The assay is described as follows: Binding affinity to beta-amyloid plaques in wild type mouse assessed as accumulation in brain by thioflavin S staining. It counts as tissue-based. The procedure, abridged: as §1
Assay [4] deals with Amyloid-beta precursor protein (Homo sapiens) (UniProt P05067). In words: Binding affinity to beta-amyloid plaques in Alzheimer's disease patient temporal cortex by immunohistochemical staining. It is filed as tissue-based. The essentials:
(§2)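 Probe staining was done on 5 µm sections of temporal cortex from AD brain and from adult normal brain, read by fluorescence microscopy. Serial sections were immunostained with anti-Aβ antibodies to compare the plaque staining pattern.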

Assay [5] shares this target. In words: Binding affinity to beta-amyloid plaques in normal patient brain section by immunohistochemical staining. The procedure, abridged:
as §2

Sequence of Amyloid-beta precursor protein (Homo sapiens) (P05067 whole entry): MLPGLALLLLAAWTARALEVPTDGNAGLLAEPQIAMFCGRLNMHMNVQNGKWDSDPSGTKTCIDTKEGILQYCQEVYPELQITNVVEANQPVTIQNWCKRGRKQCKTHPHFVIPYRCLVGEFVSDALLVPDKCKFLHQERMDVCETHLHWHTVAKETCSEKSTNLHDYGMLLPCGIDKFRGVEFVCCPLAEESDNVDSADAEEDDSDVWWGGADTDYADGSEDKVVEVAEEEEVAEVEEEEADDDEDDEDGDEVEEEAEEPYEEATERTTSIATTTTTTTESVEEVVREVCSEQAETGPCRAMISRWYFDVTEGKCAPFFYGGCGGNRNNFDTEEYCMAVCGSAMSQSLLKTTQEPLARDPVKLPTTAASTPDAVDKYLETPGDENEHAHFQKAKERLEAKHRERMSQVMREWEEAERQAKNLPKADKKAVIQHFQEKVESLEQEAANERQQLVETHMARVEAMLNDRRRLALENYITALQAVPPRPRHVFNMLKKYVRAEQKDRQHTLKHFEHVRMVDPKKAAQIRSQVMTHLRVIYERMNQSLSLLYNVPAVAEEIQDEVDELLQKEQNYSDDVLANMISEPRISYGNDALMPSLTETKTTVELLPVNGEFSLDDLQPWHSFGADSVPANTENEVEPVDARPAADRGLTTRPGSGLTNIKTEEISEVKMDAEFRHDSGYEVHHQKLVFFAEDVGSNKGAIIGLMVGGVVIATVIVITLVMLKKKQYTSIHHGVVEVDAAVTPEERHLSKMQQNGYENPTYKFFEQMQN

Regarding `CN(C)c1ccc2nc(/C=C/c3ccc(C=C(C#N)C#N)cc3)sc2c1`, in assay [1], the pIC50 was 6.96. Further, the result (in the assay listed under Mus musculus [2]; in assay [4]) was Active. For the same compound, the result (in the assay listed under Mus musculus [3]; in assay [5]) was inactive.
In assay [1], `[11CH3]Nc1ccc(-c2nc3ccc(O)cc3s2)cc1` [PITTSBURGH COMPOUND B] showed a pIC50 of 6.17.
For the compound `CN(C)c1ccc2nc(C=C(C#N)C#N)sc2c1`, the pIC50 in assay [1] is 6.92. Also, the outcome (in the assay listed under Mus musculus [2]; in assay [4]) was Active. The outcome (in the assay filed under Mus musculus [3]; in assay [5]) was inactive.
